{
  "source": "paper PMC3823688",
  "about": "(Journal of medicinal chemistry, 2013)",
  "key": {"AAC(6')-Ib'": {"tested_on": "AAC(6')-Ib'", "assay": "acetylation of compounds by AAC", "assay_type": "biochemical", "conditions": "for relative activity of AAC(6')-Ib' on compound: initial rate normalized to 1 = 100%, 100 µM compound; for times less prone to deactivation by AAC(6')-Ib' than 1: relative to 1, stated jointly for both AAC(6') enzymes", "method_in_brief": "(§1)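 Acetyltransferase activity followed at 412 nm by Ellman's method, with CoASH release coupled to DTNB (2 mM), at 25 °C. Mix: test compound 100 µM, AcCoA 150 µM, enzyme 0.5 µM. Buffer: 50 mM MES pH 6.6 for AAC(6')/APH(2\"), 50 mM Tris pH 7.5 for AAC(6')-Ib'. Read every 30 s for 1 h. Initial rates from first 2–5 min, normalized to parent aminoglycoside; triplicate.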"}, "AAC(6')/APH(2\")": {"molecular_target": "AAC(6')/APH(2\") (Staphylococcus aureus, UniProt P0A0C1)", "sequence (P0A0C1 whole entry)": "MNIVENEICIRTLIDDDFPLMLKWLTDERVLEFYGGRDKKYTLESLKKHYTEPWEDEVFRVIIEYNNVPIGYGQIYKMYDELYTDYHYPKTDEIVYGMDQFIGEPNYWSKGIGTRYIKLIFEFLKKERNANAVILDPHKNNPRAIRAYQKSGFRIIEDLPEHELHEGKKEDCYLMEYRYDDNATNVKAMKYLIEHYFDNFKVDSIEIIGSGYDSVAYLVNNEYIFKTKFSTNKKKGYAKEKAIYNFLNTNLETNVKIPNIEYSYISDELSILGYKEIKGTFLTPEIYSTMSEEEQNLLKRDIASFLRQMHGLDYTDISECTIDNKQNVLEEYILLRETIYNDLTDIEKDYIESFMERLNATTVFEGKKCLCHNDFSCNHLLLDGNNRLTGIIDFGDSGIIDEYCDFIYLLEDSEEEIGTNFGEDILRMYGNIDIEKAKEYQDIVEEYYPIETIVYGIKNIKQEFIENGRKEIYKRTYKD", "assay": "acetylation of compounds by AAC", "assay_type": "biochemical", "conditions": "for relative activity of AAC(6')/APH(2\") (acetyltransferase) on compound: initial rate normalized to 1 = 100%, 100 µM compound; for times less prone to deactivation by AAC(6')/APH(2\") than 1: relative to 1, stated jointly for both AAC(6') enzymes", "method_in_brief": "as §1"}, "[1]": {"molecular_target": "chloramphenicol nitroreductase (CNR) (Haemophilus influenzae, UniProt Q57431)", "sequence (Q57431 whole entry)": "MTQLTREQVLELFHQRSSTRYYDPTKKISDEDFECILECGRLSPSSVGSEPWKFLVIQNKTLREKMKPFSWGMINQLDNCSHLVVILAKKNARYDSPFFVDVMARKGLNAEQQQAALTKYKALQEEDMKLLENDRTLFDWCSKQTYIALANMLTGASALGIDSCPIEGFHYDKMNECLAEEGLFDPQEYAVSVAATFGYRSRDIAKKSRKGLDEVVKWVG", "assay": "reduction of compounds by CNR", "assay_type": "biochemical, H. influenzae", "conditions": "for relative activity of CNR on compound: initial rate normalized to 3 = 100%, 100 µM compound"}, "tested bacterial strains": {"tested_on": "tested bacterial strains", "assay": "organism not typed", "assay_type": "cell-based"}, "[2]": {"molecular_target": "chloramphenicol phosphotransferase (CPT) (Streptomyces venezuelae, UniProt Q56148)", "sequence (Q56148 5-178)": "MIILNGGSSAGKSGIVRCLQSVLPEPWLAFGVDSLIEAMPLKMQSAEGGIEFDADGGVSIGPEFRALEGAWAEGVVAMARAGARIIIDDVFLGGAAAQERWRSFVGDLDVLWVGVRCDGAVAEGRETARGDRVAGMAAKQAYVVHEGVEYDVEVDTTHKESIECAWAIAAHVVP", "assay": "phosphorylation of compounds by CPT", "assay_type": "biochemical", "conditions": "compared to 3"}, "[3]": {"tested_on": "E. coli S30 extracts (E. coli ribosomes)", "assay": "in vitro prokaryotic translation assay", "assay_type": "biochemical"}, "ANT(4')": {"molecular_target": "ANT(4') (Staphylococcus aureus, UniProt P05057)", "sequence (P05057 whole entry)": "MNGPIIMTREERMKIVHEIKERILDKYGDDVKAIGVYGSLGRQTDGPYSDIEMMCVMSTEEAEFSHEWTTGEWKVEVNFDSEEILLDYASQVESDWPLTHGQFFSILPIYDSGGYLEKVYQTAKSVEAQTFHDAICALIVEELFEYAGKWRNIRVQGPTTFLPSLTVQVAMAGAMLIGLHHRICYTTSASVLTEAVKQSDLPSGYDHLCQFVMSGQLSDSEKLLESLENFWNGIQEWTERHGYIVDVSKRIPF", "assay": "nucleotidylation of compounds by ANT", "assay_type": "biochemical, S. aureus", "conditions": "initial rate normalized to 1 = 100%; 100 µM compound"}, "S. aureus ATCC 29213": {"tested_on": "S. aureus ATCC 29213", "assay": "MIC determination by double-dilution", "assay_type": "cell-based, Staphylococcus aureus"}, "Tetrahymena ribozyme": {"tested_on": "Tetrahymena ribozyme", "conditions": "compared to parent antibiotic 1; cited from earlier work"}},
  "note": "Read-outs that look alike come from different tables or passages of the source.",
  "data": [
    {"molecule": "CCC[C@@H]1C[C@@H](C(=O)NC([C@H]2O[C@H](SC)[C@H](O)[C@@H](O)[C@H]2O)[C@@H](C)SCCOCCSSCCOCCSC[C@H]2O[C@@H](O[C@@H]3[C@@H](O)[C@H](O[C@H]4O[C@H](CN)[C@@H](O)C[C@H]4N)[C@@H](N)C[C@H]3N)[C@H](O)[C@@H](N)[C@@H]2O)N(C)C1", "note": "(stereo partly shown) [Compound 18]", "values": [
      {"measurement": "relative activity of AAC(6')-Ib' on compound", "setting": "AAC(6')-Ib'", "value": 20, "unit": "%"},
      {"measurement": "times less prone to deactivation by AAC(6')-Ib' than 1", "setting": "AAC(6')-Ib'", "value": "2.5–5 times"},
      {"measurement": "relative activity of AAC(6')/APH(2\") (acetyltransferase) on compound", "setting": "AAC(6')/APH(2\")", "value": 31, "unit": "%"},
      {"measurement": "times less prone to deactivation by AAC(6')/APH(2\") than 1", "setting": "AAC(6')/APH(2\")", "value": "2.5–5 times"}
    ]},
    {"molecule": "CCC[C@@H]1C[C@@H](C(=O)NC([C@H]2O[C@H](SC)[C@H](O)[C@@H](O)[C@H]2O)[C@@H](C)SCCOCCSSCCOCCSCC(=O)N[C@@H](CO)[C@H](O)c2ccc([N+](=O)[O-])cc2)N(C)C1", "note": "(stereo partly shown) [Compound 24]", "values": [
      {"measurement": "relative activity of CNR on compound", "setting": "[1]", "value": 174, "unit": "%"}
    ]},
    {"molecule": "CCC[C@@H]1C[C@@H](C(=O)NC([C@H]2O[C@H](SC)[C@H](O)[C@@H](O)[C@H]2O)[C@@H](C)SCCOCCSSCCOCCS[C@H](C)C(NC(=O)[C@@H]2C[C@@H](CCC)CN2C)[C@H]2O[C@H](SC)[C@H](O)[C@@H](O)[C@H]2O)N(C)C1", "note": "(stereo partly shown) [Compound 10]", "values": [
      {"measurement": "MIC", "setting": "tested bacterial strains; read-out: MICs against eight of the tested bacterial strains", "value": "0.6 to 9.4", "unit": "µg/mL"}
    ]},
    {"molecule": "O=C(CSCCOCCSCC(=O)N[C@H](CO)[C@H](O)c1ccc([N+](=O)[O-])cc1)N[C@H](CO)[C@H](O)c1ccc([N+](=O)[O-])cc1", "note": "[Compound 25]", "values": [
      {"measurement": "substrate quality for CPT (in words)", "setting": "[2]", "value": "poor substrate"},
      {"measurement": "substrate quality for CNR (in words)", "setting": "[1]; compared to 3", "value": "poor substrate"}
    ]},
    {"molecule": "NC[C@H]1O[C@H](O[C@H]2[C@H](O)[C@@H](O[C@@H]3O[C@H](CSCCOCCSSCCOCCSCC(=O)N[C@H](CO)[C@H](O)c4ccc([N+](=O)[O-])cc4)[C@@H](O)[C@H](N)[C@H]3O)[C@H](N)C[C@@H]2N)[C@H](N)C[C@@H]1O", "note": "[Compound 22]", "values": [
      {"measurement": "relative activity of AAC(6')-Ib' on compound", "setting": "AAC(6')-Ib'", "value": 31, "unit": "%"},
      {"measurement": "relative activity of AAC(6')/APH(2\") (acetyltransferase) on compound", "setting": "AAC(6')/APH(2\")", "value": 34, "unit": "%"},
      {"measurement": "relative activity of CNR on compound", "setting": "[1]", "value": 117, "unit": "%"}
    ]},
    {"molecule": "CCC[C@@H]1C[C@@H](C(=O)N[C@H]([C@H]2O[C@H](SC)[C@H](O)[C@@H](O)[C@H]2O)[C@@H](C)SCCOCCS)N(C)C1", "note": "[Compound 9]", "values": [
      {"measurement": "MIC", "setting": "tested bacterial strains; read-out: MIC values against seven of the tested strains", "value": "1.2 to 9.4", "unit": "µg/mL"},
      {"measurement": "IC50 fold higher than that of parent antibiotic 2, in vitro translation", "setting": "[3]; relative to 2, less potent", "value": "at least 5 fold"}
    ]},
    {"molecule": "O=C(CSCCOCCS)N[C@H](CO)[C@H](O)c1ccc([N+](=O)[O-])cc1", "note": "[Compound 13]", "values": [
      {"measurement": "fold less potent than parent antibiotic 3 in in vitro translation", "setting": "[3]; relative to 3", "value": "~8", "unit": "fold"}
    ]},
    {"molecule": "NC[C@H]1O[C@H](O[C@H]2[C@H](O)[C@@H](O[C@@H]3O[C@H](CSCCOCCS)[C@@H](O)[C@H](N)[C@H]3O)[C@H](N)C[C@@H]2N)[C@H](N)C[C@@H]1O", "note": "[Compound 6]", "values": [
      {"measurement": "relative activity of ANT(4') on compound", "setting": "ANT(4')", "value": 49, "unit": "%"}
    ]},
    {"molecule": "NC[C@H]1O[C@H](O[C@H]2[C@H](O)[C@@H](O[C@H]3O[C@H](CO)[C@@H](O)[C@H](N)[C@H]3O)[C@H](N)C[C@@H]2N)[C@H](N)C[C@@H]1O", "note": "[Compound 1, tobramycin, reference compound]", "values": [
      {"measurement": "relative activity of ANT(4') on compound", "setting": "ANT(4')", "value": 100, "unit": "%"}
    ]},
    {"molecule": "O=C(CSCCOCCSSCCOCCSCC(=O)N[C@H](CO)[C@H](O)c1ccc([N+](=O)[O-])cc1)N[C@H](CO)[C@H](O)c1ccc([N+](=O)[O-])cc1", "note": "[Compound 26]", "values": [
      {"measurement": "fold more potent than 3 (MIC)", "setting": "S. aureus ATCC 29213", "value": "approximately 16 fold"},
      {"measurement": "relative activity of CNR on compound", "setting": "[1]", "value": 220, "unit": "%"}
    ]},
    {"molecule": "NC[C@H]1O[C@H](O[C@H]2[C@H](O)[C@@H](O[C@@H]3O[C@H](CSCCOCCSSCCOCCSC[C@H]4O[C@@H](O[C@@H]5[C@@H](O)[C@H](O[C@H]6O[C@H](CN)[C@@H](O)C[C@H]6N)[C@@H](N)C[C@H]5N)[C@H](O)[C@@H](N)[C@@H]4O)[C@@H](O)[C@H](N)[C@H]3O)[C@H](N)C[C@@H]2N)[C@H](N)C[C@@H]1O", "note": "[Compound 16]", "values": [
      {"measurement": "relative activity of AAC(6')-Ib' on compound", "setting": "AAC(6')-Ib'", "value": 39, "unit": "%"},
      {"measurement": "times less prone to deactivation by AAC(6')-Ib' than 1", "setting": "AAC(6')-Ib'", "value": "2.5–5 times"},
      {"measurement": "inhibition of the activity of the Tetrahymena ribozyme (in words)", "setting": "Tetrahymena ribozyme", "value": "significantly better inhibitor"},
      {"measurement": "relative activity of AAC(6')/APH(2\") (acetyltransferase) on compound", "setting": "AAC(6')/APH(2\")", "value": 34, "unit": "%"},
      {"measurement": "times less prone to deactivation by AAC(6')/APH(2\") than 1", "setting": "AAC(6')/APH(2\")", "value": "2.5–5 times"}
    ]},
    {"molecule": "NC[C@H]1O[C@H](O[C@H]2[C@H](O)[C@@H](O[C@@H]3O[C@H](CSCCOCCSCC(=O)N[C@H](CO)[C@H](O)c4ccc([N+](=O)[O-])cc4)[C@@H](O)[C@H](N)[C@H]3O)[C@H](N)C[C@@H]2N)[C@H](N)C[C@@H]1O", "note": "[Compound 20]", "values": [
      {"measurement": "relative activity of AAC(6')-Ib' on compound", "setting": "AAC(6')-Ib'", "value": 37, "unit": "%"}
    ]},
    {"molecule": "CCC[C@@H]1C[C@@H](C(=O)NC([C@H]2O[C@H](SC)[C@H](O)[C@@H](O)[C@H]2O)[C@@H](C)SCCOCCSCC(=O)N[C@H](CO)[C@H](O)c2ccc([N+](=O)[O-])cc2)N(C)C1", "note": "(stereo partly shown) [Compound 23]", "values": [
      {"measurement": "relative activity of CNR on compound", "setting": "[1]", "value": 133, "unit": "%"}
    ]}
  ]
}
